Source: PubChem BioAssay (several laboratories)
APP transl inh = APP translation inhibition. SH-SY5Y APP 5'UTR-luciferase reporter, luminescence. inhibition, % at 2 µM. 190,000 compounds, 0.82% hits. AID 1285;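 active means inhibition above a set limit, derived from the sample mean plus 3 SD, cut at about 45% in these data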
BaF3 tox = reduces parental Ba/F3 cell viability, JAK2V617F counter-screen. CellTiter-Glo ATP luminescence. inhibition, % at 5.6 µM. 220,000 compounds, 1.1% hits;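 active means inhibition above a per-campaign cutoff, the mean inhibition of all tested compounds plus 3 SD, cut at about 27% in these data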;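 further: 0% = DMSO wells and 100% = JAK Inhibitor I control wells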
MT stabilizer = microtubule stabilizers in HeLa cells; HeLa tubulin immunostaining HCS, 24 h; share of cells brighter than vehicle mean+2SD; % tubulin-high responders, % at 10 µM; 200,000 compounds, 0.83% hits; AID 2205;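 active means plate Z-score above 3 for both tubulin-high and condensed-nucleus cell shares, with cell loss under 80%, at 10 µM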;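 further: anti alpha tubulin signal scored within the nucleus-defined area of each cell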
IEC-6 tox = counter-screen for KLF5 inhibitors: cytotoxicity in IEC-6 cells | IEC-6 cytotoxicity, luminescence viability | inhibition, % at 5 µM | 290,000 compounds, 0.78% hits | AID 1825; in the data active means inhibition above about 22%;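 further: 0% = plate median of test compound wells and 100% = cytotoxic reference compound wells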
bCat nuc transl = beta-catenin nuclear translocation modulation; HeLa beta-catenin nuclear translocation, immunofluorescence imaging; nuclear translocation activity, % at 5 µM; 190,000 compounds, 0.3% hits;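 active means nuclear translocation activity above 50% at 5 µM, with a well cell count of 50 or more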;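 further: per-cell ratio of nuclear to cytoplasmic median beta-catenin stain intensity; plate controls were DMSO negative control for no effect and GSK-3 inhibitor IX positive control for full effect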
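test system = HeLa cells, endogenous beta-catenin | dosing = single 5 µM dose plus 0.02–20 µM confirmation series | times = compound treatment 24 h, 37°C, 5% CO2 | technique = beta-catenin immunofluorescence imaging with DAPI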
Ba/F3 V617F tox = loss of viability in JAK2V617F-driven Ba/F3 cells; AID 1446; inhibition, % at 5.6 µM; Ba/F3 EpoR-JAK2V617F viability, ATP luminescence; 220,000 compounds, 1.1% hits;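 active means inhibition above the campaign mean plus 3 SD over all tested compounds, cut at about 24% in these data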;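 further: cytokine-independent growth of Ba/F3 cells driven by EpoR plus mutant JAK2; 0% = DMSO-treated cells and 100% = JAK inhibitor I control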
* = called active by the depositor; · = no result shown. Sampled rows, rich in hits. Any-hit rate of the full collection: about 2.2%.

SMILES	APP transl inh	BaF3 tox	MT stabilizer	IEC-6 tox	bCat nuc transl	Ba/F3 V617F tox
Cc1ccc(N2C(=O)NC(=O)/C(=C\C=C\c3ccco3)C2=O)cc1C	47*	1	3	4	-3	-2
O=C1C(=O)c2ccccc2-c2ccccc21	58*	102*	6	103*	0	100*
O=C(Cc1ccccc1)OC(COCc1ccccc1)CN1CCOCC1 (stereo not drawn)	-14	1	2	2	·	-3
CC(=NCCCn1ccnc1)c1c(O)n(C2CCCCC2)c(=O)[nH]c1=O	·	0	·	4	-1	-1
COc1ccc(Cc2nccc3cc(OC)c(OC)cc23)cc1OC	2	27*	2	15	-1	11
Nc1ccc(Cl)cc1C(=O)c1ccccc1Cl	-12	4	4	-7	2	-3
O=C(CCC(=O)N1CCC2(CC1)OCCO2)Nc1nnc(C(F)(F)F)s1	-9	1	6	-1	-2	-1
O=C(O)CC1OCC=C2CN3CCC45C6=CC(=O)C(=O)C([N+](=O)[O-])=C6NC4C1C2CC35 (stereo not drawn)	·	1	·	-9	-4	-5
Cc1cc(=O)oc2cc(OCC(=O)N3CCC(C(=O)O)(c4ccccc4)CC3)ccc12	·	·	·	-2	·	·
CCCCCCn1c(O)c(C=NC2CCCCC2N)c(=O)[nH]c1=O (stereo not drawn)	4	93*	4	3	-4	3
Cc1nc2ccccc2c(=O)n1-c1cccc([N+](=O)[O-])c1	·	·	·	3	·	·
CCOC(=O)c1ccc2c(c1)n(Cc1ccccc1)c(C)[n+]2CC	-41	27*	5	-5	-2	18
COc1ccc(Oc2cc(NC(=O)c3nn(C)cc3[N+](=O)[O-])cc([N+](=O)[O-])c2)cc1	95*	42*	60	15	·	63*
CC[n+]1c(SC)ccc2cc(OC)ccc21	-11	84*	2	-6	-6	85*
COc1ccccc1Cn1c(SCC#N)nc2cc(C(=O)N3CCC4(CC3)OCCO4)ccc2c1=O	14	5	6	-6	-1	1
CCOC(=O)Cn1cc(C(=O)c2ccccc2)c2ccccc21	·	·	·	-2	·	·
NC(N)=N/N=C/c1ccc(N2CCOCC2)cc1	4	72*	10*	4	2	58*
C=C1C(=O)O[C@H]2[C@H]1[C@H](OC(=O)CC(=O)O[C@@H]1C[C@@H](C)[C@@H]3C=CC(=O)[C@@]3(C)[C@H]3OC(=O)C(=C)[C@H]13)C[C@@H](C)[C@H]1C=CC(=O)[C@]12C	·	·	·	·	-2	·
CCCCn1c(O)c(C=NC2CCCCC2N)c(=O)[nH]c1=O (stereo not drawn)	-7	6	1	-5	·	-1
Nc1ccccc1-[n+]1c(-c2ccccc2)cc(-c2ccccc2)cc1-c1ccccc1	·	52*	·	11	2	49*
O=C(/C=C/c1c[nH]c2ccccc12)c1c(O)n(CCc2ccccc2)c(=O)[nH]c1=O	·	34*	·	1	4	-1
C=CCn1c(O)c(/C=N/N2CCCCC2c2cccnc2)c(=O)[nH]c1=S (stereo not drawn)	9	5	6	2	-2	-2
Cc1cc(OC(C)C(=O)NCc2ccncc2)c2c3c(c(=O)oc2c1)CCC3 (stereo not drawn)	·	·	·	9	·	·
COc1cc(CN2CCN(c3cc(C)ccc3C)CC2)ccc1O	-26	50*	2	10	·	35*
COc1ccc2nc(NC3=NCCN3)sc2c1	-56	4	2	-1	1	-2
Cc1ccccc1-n1c(-c2ccc([N+](=O)[O-])cc2)nc2ccccc2c1=O	3	7	3	-2	-3	-2
CC1Oc2cc3c(-c4c(O)cc(O)c5c(O)c6c(cc45)OC(C)C(C)C6=O)c(O)cc(O)c3c(O)c2C(=O)C1C (stereo not drawn)	·	35*	·	-9	0	96*
CN1/C(=C\C=Nc2ccccc2)C(C)(C)c2ccccc21	-14	57*	3	-5	8	31*
Oc1cccc2cccnc12	·	·	·	37*	·	·
CCN1CC=C(c2c[nH]c3ccccc23)CC1	2	73*	2	-6	-8	87*
